Experimental data: ChEMBL document CHEMBL1140864, “The synthesis of ursolic acid derivatives with cytotoxic activity and the investigation of their preliminary mechanism of action” (Bioorg Med Chem, 2009)

Tests used:
[1] = system: HeLa; test: Antiproliferative activity against human HeLa cells after 96 hrs by MTT assay; assay type: functional, cell-based
Summary of the method: (§1)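 Cells grown in RPMI 1640 with 10% FBS and penicillin/streptomycin at […] °C, 5% CO2. Trypsinised cells seeded at 1.0–2.0 × 10³ per well overnight, then exposed to a concentration range in medium for 96 h. MTT (1 mg/mL) added for 4 h, formazan dissolved in DMSO, read at 490 nm. IC50 is the concentration that cuts cell number to 50%; at least three repeats.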

[2] = system: HeLa; test: Antiproliferative activity against human HeLa cells at 10 uM after 96 hrs by MTT assay; assay type: functional
Summary of the method: (§2)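 Same MTT set-up (RPMI 1640/10% FBS, 1.0–2.0 × 10³ cells per well, 96 h exposure, 4 h MTT, formazan in DMSO read at 490 nm). Value is the percent inhibition at a single 10 µM concentration. Experiments repeated at least three times.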

[3] = system: HeLa; test: Induction of apoptosis in human HeLa cells assessed as DNA fragmentation after 24 hrs by agarose gel electrophoresis; assay type: functional, cell-based
Summary of the method: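 HeLa cells treated for 24 h, washed twice in PBS and lysed in 100 mM NaCl, 10 mM Tris–HCl pH 8.0, 25 mM EDTA, 0.1 mg/ml proteinase K at 50 °C for 12 h. DNA taken through phenol/chloroform/isoamyl alcohol and chloroform/isoamyl alcohol extraction, centrifuged at 12,000g for 30 min, then run on an agarose gel to look for laddering.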

[4] = system: SK-OV-3; test: Antiproliferative activity against human SKOV3 cells after 96 hrs by MTT assay; assay type: functional, cell-based; details: SK-OV-3, 96 h; summary of the method: as §1
[5] = system: HeLa; test: Cell cycle arrest in human HeLa cells by accumulation at G1 phase at 2.5 uM after 24 hrs using PI staining by flow cytometry; assay type: functional
Summary of the method: (§3)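 HeLa cells exposed for 24 h to 2.5, 5.0 or 10.0 µM; vehicle control 0.1% DMSO. Cellular DNA stained with propidium iodide, and cell-cycle phase fractions measured by flow cytometry. Experiments done three times.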

[6] = system: HeLa; test: Cell cycle arrest in human HeLa cells by accumulation at S phase at 5.0 uM after 24 hrs using PI staining by flow cytometry; assay type: functional; summary of the method: as §3
[7] = system: HeLa; test: Cell cycle arrest in human HeLa cells by accumulation at G1 phase at 5.0 uM after 24 hrs using PI staining by flow cytometry; assay type: functional; summary of the method: as §3
[8] = system: HeLa; test: Cell cycle arrest in human HeLa cells by accumulation at S phase at 10.0 uM after 24 hrs using PI staining by flow cytometry; assay type: functional; summary of the method: as §3
[9] = system: HeLa; test: Cell cycle arrest in human HeLa cells by accumulation at G2/M phase at 5.0 uM after 24 hrs using PI staining by flow cytometry; assay type: functional; summary of the method: as §3
[10] = system: SK-OV-3; test: Antiproliferative activity against human SKOV3 cells at 10 uM after 96 hrs by MTT assay; assay type: functional; details: SK-OV-3, 96 h; summary of the method: as §2
[11] = system: BGC-823; test: Antiproliferative activity against human BGC823 cells after 96 hrs by MTT assay; assay type: functional, cell-based; details: BGC-823, 96 h; summary of the method: as §1
[12] = system: BGC-823; test: Antiproliferative activity against human BGC823 cells at 10 uM after 96 hrs by MTT assay; assay type: functional; details: BGC-823, 96 h; summary of the method: as §2
[13] = system: HeLa; test: Induction of apoptosis in human HeLa cells assessed as sub-diploid DNA content after 24 hrs by flow cytometry; assay type: functional, cell-based
Summary of the method: (§4)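 HeLa cells given 2.5, 5.0 or 10.0 µM and stained with propidium iodide. Apoptotic cells counted by flow cytometry as nuclei with sub-diploid DNA content, the region below the G1 peak; untreated cells served as control. Run three times.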

[14] = system: HeLa; test: Cell cycle arrest in human HeLa cells by accumulation at S phase at 2.5 uM after 24 hrs using PI staining by flow cytometry; assay type: functional; summary of the method: as §3
[15] = system: HeLa; test: Induction of apoptosis in human HeLa cells assessed as apoptotic cells at 10 uM by flow cytometry; assay type: functional; summary of the method: as §4
[16] = system: HeLa; test: Cell cycle arrest in human HeLa cells by accumulation at G1 phase at 10.0 uM after 24 hrs using PI staining by flow cytometry; assay type: functional; summary of the method: as §3
[17] = system: HeLa; test: Cell cycle arrest in human HeLa cells by accumulation at G2/M phase at 2.5 uM after 24 hrs using PI staining by flow cytometry; assay type: functional; summary of the method: as §3
[18] = system: HeLa; test: Cell cycle arrest in human HeLa cells by accumulation at G2/M phase at 10.0 uM after 24 hrs using PI staining by flow cytometry; assay type: functional; summary of the method: as §3

Compound | IC50 [1] | IC50 [11] | inhibition at 10 µM [2] | inhibition at 10 µM [12] | also measured
C[C@H]1[C@H](C)CC[C@]2(C(=O)NCC(=O)O)CC[C@]3(C)C(=CC[C@@H]4[C@@]5(C)CC[C@H](O)C(C)(C)[C@@H]5CC[C@]43C)[C@H]12 | > 10 µM | – | 15.6% | – | –
COC(=O)C(Cc1ccccc1)NC(=O)[C@]12CC[C@@H](C)[C@H](C)[C@H]1C1=CC[C@@H]3[C@@]4(C)CC[C@H](OC(C)=O)C(C)(C)[C@@H]4CC[C@@]3(C)[C@]1(C)CC2 (stereo not given in full) | > 10 µM | – | 32.9% | – | –
CC(=O)O[C@H]1CC[C@]2(C)[C@H]3CC=C4[C@@H]5[C@@H](C)[C@H](C)CC[C@]5(C(=O)NC(C)CO)CC[C@@]4(C)[C@]3(C)CC[C@H]2C1(C)C (stereo not given in full) | 5.44 µM | – | 58.4% | – | –
C[C@H]1[C@H](C)CC[C@]2(C(=O)NC(CO)C(=O)O)CC[C@]3(C)C(=CC[C@@H]4[C@@]5(C)CC[C@H](O)C(C)(C)[C@@H]5CC[C@]43C)[C@H]12 (stereo not given in full) | > 10 µM | – | 16.8% | – | –
COC(=O)C(NC(=O)[C@]12CC[C@@H](C)[C@H](C)[C@H]1C1=CC[C@@H]3[C@@]4(C)CC[C@H](OC(C)=O)C(C)(C)[C@@H]4CC[C@@]3(C)[C@]1(C)CC2)C(C)O (stereo not given in full) | 6.86 µM | – | 55.9% | – | –
CCC(C)C(NC(=O)[C@]12CC[C@@H](C)[C@H](C)[C@H]1C1=CC[C@@H]3[C@@]4(C)CC[C@H](O)C(C)(C)[C@@H]4CC[C@@]3(C)[C@]1(C)CC2)C(=O)O (stereo not given in full) | > 10 µM | – | 16.8% | – | IC50 [4]: > 10 µM; inhibition at 10 µM [10]: 5.01%
CC(=O)O[C@H]1CC[C@]2(C)[C@H]3CC=C4[C@@H]5[C@@H](C)[C@H](C)CC[C@]5(C(=O)Nc5ccccc5CO)CC[C@@]4(C)[C@]3(C)CC[C@H]2C1(C)C | 1.63 µM | – | 77.5% | – | –
COC(=O)C(CO)NC(=O)[C@]12CC[C@@H](C)[C@H](C)[C@H]1C1=CC[C@@H]3[C@@]4(C)CC[C@H](OC(C)=O)C(C)(C)[C@@H]4CC[C@@]3(C)[C@]1(C)CC2 (stereo not given in full) | 4.3 µM | > 10 µM | 59.9% | 15.7% | –
CCC(C)C(NC(=O)[C@]12CC[C@@H](C)[C@H](C)[C@H]1C1=CC[C@@H]3[C@@]4(C)CC[C@H](OC(C)=O)C(C)(C)[C@@H]4CC[C@@]3(C)[C@]1(C)CC2)C(=O)OC (stereo not given in full) | > 10 µM | – | 15.9% | – | –
COC(=O)CNC(=O)[C@]12CC[C@@H](C)[C@H](C)[C@H]1C1=CC[C@@H]3[C@@]4(C)CC[C@H](OC(C)=O)C(C)(C)[C@@H]4CC[C@@]3(C)[C@]1(C)CC2 | 4.86 µM | > 10 µM | 61.7% | 17.9% | –

Further lines, with some results ahead:

IC50 [1] | IC50 [11] | Compound | inhibition at 10 µM [2] | inhibition at 10 µM [12] | also measured
> 10 µM | – | CC(=O)O[C@H]1CC[C@]2(C)[C@H]3CC=C4[C@@H]5[C@@H](C)[C@H](C)CC[C@]5(C(=O)O)CC[C@@]4(C)[C@]3(C)CC[C@H]2C1(C)C [O-ACETYLURSOLIC ACID] | 37.8% | – | –
2.62 µM | 8.3 µM | CC(=O)OCC(C)NC(=O)[C@]12CC[C@@H](C)[C@H](C)[C@H]1C1=CC[C@@H]3[C@@]4(C)CC[C@H](OC(C)=O)C(C)(C)[C@@H]4CC[C@@]3(C)[C@]1(C)CC2 (stereo not given in full) | 69.3% | 56.3% | Activity [3]: Dose-dependent effect; IC50 [4]: 2.24 µM; Activity [5]: 47%; Activity [6]: 44.8%; Activity [7]: 46.7%; Activity [8]: 54%; Activity [9]: 8.5%; inhibition at 10 µM [10]: 70.5%; Activity [13]: Dose-dependent effect; Activity [14]: 39.4%; Activity [15]: 32.5%; Activity [16]: 36.7%; Activity [17]: 13.6%; Activity [18]: 9.3%
10.8 µM | – | CC(=O)O[C@H]1CC[C@]2(C)[C@H]3CC=C4[C@@H]5[C@@H](C)[C@H](C)CC[C@]5(C(=O)NCCO)CC[C@@]4(C)[C@]3(C)CC[C@H]2C1(C)C | 50.3% | – | –
> 10 µM | > 10 µM | C[C@H]1[C@H](C)CC[C@]2(C(=O)O)CC[C@]3(C)C(=CC[C@@H]4[C@@]5(C)CC[C@H](O)C(C)(C)[C@@H]5CC[C@]43C)[C@H]12 [URSOLIC ACID] | 12.4% | 10.2% | IC50 [4]: > 10 µM; inhibition at 10 µM [10]: 9.06%
> 10 µM | – | C[C@H]1[C@H](C)CC[C@]2(C(=O)NC(Cc3ccc(O)cc3)C(=O)O)CC[C@]3(C)C(=CC[C@@H]4[C@@]5(C)CC[C@H](O)C(C)(C)[C@@H]5CC[C@]43C)[C@H]12 (stereo not given in full) | 23.6% | – | –
– | 0.016 µM | CC(=O)O[C@H]1C(=O)[C@@]2(C)[C@H]([C@H](OC(=O)c3ccccc3)[C@]3(O)C[C@H](OC(=O)[C@H](O)[C@@H](NC(=O)c4ccccc4)c4ccccc4)C(C)=C1C3(C)C)[C@]1(OC(C)=O)CO[C@@H]1C[C@@H]2O [PACLITAXEL] | – | – | IC50 [4]: 0.001 µM
> 10 µM | – | C[C@H]1[C@H](C)CC[C@]2(C(=O)NC(Cc3ccccc3)C(=O)O)CC[C@]3(C)C(=CC[C@@H]4[C@@]5(C)CC[C@H](O)C(C)(C)[C@@H]5CC[C@]43C)[C@H]12 (stereo not given in full) | 27.5% | – | –
9.04 µM | > 10 µM | COC(=O)C(Cc1ccc(O)cc1)NC(=O)[C@]12CC[C@@H](C)[C@H](C)[C@H]1C1=CC[C@@H]3[C@@]4(C)CC[C@H](OC(C)=O)C(C)(C)[C@@H]4CC[C@@]3(C)[C@]1(C)CC2 (stereo not given in full) | 51.5% | 41.6% | –
> 10 µM | – | CC(O)C(NC(=O)[C@]12CC[C@@H](C)[C@H](C)[C@H]1C1=CC[C@@H]3[C@@]4(C)CC[C@H](O)C(C)(C)[C@@H]4CC[C@@]3(C)[C@]1(C)CC2)C(=O)O (stereo not given in full) | 22% | – | –
> 10 µM | > 10 µM | CC(=O)OCc1ccccc1NC(=O)[C@]12CC[C@@H](C)[C@H](C)[C@H]1C1=CC[C@@H]3[C@@]4(C)CC[C@H](OC(C)=O)C(C)(C)[C@@H]4CC[C@@]3(C)[C@]1(C)CC2 | 30.5% | 13% | IC50 [4]: > 10 µM; inhibition at 10 µM [10]: 1.19%
1.13 µM | > 10 µM | CC(=O)OCCNC(=O)[C@]12CC[C@@H](C)[C@H](C)[C@H]1C1=CC[C@@H]3[C@@]4(C)CC[C@H](OC(C)=O)C(C)(C)[C@@H]4CC[C@@]3(C)[C@]1(C)CC2 | 73.5% | 42% | Activity [3]: Dose-dependent effect; IC50 [4]: 6.09 µM; Activity [5]: 41.1%; Activity [6]: 45.9%; Activity [7]: 41.8%; Activity [8]: 44.8%; Activity [9]: 12.3%; inhibition at 10 µM [10]: 54.8%; Activity [13]: Dose-dependent effect; Activity [14]: 49.8%; Activity [15]: 35.3%; Activity [16]: 51.1%; Activity [17]: 9.2%; Activity [18]: 4.2%
